{"source": "paper PMC4281708", "about": "(Cancer research, 2012)", "key": {"[1]": {"target": "T1, T877A-AR (Homo sapiens, UniProt P10275, T878A)", "T1 sequence (P10275 1-920 T878A)": "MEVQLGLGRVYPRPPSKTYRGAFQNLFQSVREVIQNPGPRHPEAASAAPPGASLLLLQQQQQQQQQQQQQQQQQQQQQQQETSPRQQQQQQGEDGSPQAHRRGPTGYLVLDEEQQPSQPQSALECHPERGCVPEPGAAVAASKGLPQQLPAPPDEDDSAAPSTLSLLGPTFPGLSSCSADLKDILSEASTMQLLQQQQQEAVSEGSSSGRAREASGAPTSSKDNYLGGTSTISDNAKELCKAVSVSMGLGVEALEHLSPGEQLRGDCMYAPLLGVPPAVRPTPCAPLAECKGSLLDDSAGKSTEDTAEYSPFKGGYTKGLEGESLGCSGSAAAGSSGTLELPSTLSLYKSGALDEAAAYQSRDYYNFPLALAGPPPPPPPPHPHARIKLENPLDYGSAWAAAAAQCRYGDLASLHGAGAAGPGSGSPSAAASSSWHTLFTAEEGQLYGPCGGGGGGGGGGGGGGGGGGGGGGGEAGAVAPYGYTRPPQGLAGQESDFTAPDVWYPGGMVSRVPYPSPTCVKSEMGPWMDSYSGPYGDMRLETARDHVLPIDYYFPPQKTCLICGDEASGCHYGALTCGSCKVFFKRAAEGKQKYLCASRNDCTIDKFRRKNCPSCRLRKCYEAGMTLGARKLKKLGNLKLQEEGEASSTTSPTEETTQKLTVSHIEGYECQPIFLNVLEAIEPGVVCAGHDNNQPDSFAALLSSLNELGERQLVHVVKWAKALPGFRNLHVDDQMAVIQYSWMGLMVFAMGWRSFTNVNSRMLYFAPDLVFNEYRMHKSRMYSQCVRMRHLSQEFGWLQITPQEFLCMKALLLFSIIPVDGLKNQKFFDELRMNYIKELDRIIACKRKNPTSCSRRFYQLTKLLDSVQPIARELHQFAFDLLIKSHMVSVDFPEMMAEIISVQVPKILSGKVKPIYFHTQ", "assay_type": "cell-based"}, "[2]": {"tested_on": "WT or mutant AR (T877A, D879G, W741C, M749L, R629Q)", "assay": "ARE3-luciferase reporter assay in PC-3 cells, WT and mutant AR panel", "assay_type": "cell-based, human"}, "[3]": {"tested_on": "WT or mutant human AR (T877A, G142V, P533S, T575A, H874Y, R629Q)", "assay": "GRE2-TATA-Luc reporter assay in COS-7 cells co-transfected with AR", "assay_type": "cell-based"}, "[4]": {"tested_on": "LNCaP cells", "assay": "Cell viability", "assay_type": "cell-based, human", "settings": "for growth inhibition of LNCaP cells stimulated by eplerenone / growth inhibition of LNCaP cells stimulated by spironolactone: 0.1, 1 or 5μM abiraterone, 10μM bicalutamide or 10μM MDV3100, 7 days; for proliferation of hormone-stripped LNCaP (T877A-AR): 1 and 10μM, CSS, 7 days"}, "[5]": {"tested_on": "VCaP cells", "assay": "Cell viability", "assay_type": "cell-based, human", "settings": "for growth inhibition of VCaP cells stimulated by spironolactone: 0.1, 1 or 5μM abiraterone, 10μM bicalutamide or 10μM MDV3100, 7 days; for proliferation of VCaP (WT-AR): 1 and 10μM, CSS, 7 days"}, "[6]": {"tested_on": "PC-3", "assay": "Cell proliferation, PC-3", "assay_type": "cell-based, human", "settings": "AR-negative prostate cancer cell line"}, "[7]": {"tested_on": "DU145", "assay": "Cell proliferation, DU145", "assay_type": "cell-based, human", "settings": "AR-negative prostate cancer cell line"}, "[8]": {"target": "T2, WT-AR (Homo sapiens, UniProt P10275)", "T2 sequence (P10275 1-920)": "T1 sequence (P10275 1-920 T878A) with A878T", "assay": "cell-based", "assay_type": "binding"}, "[9]": {"target": "T1, T877A-AR", "assay": "cell-based", "assay_type": "binding"}, "[10]": {"target": "T3, LNCaP (T877A-AR) (Homo sapiens, UniProt P10275, T878A)", "T3 sequence (P10275 1-920 T878A)": "T1 sequence (P10275 1-920 T878A)", "assay": "cell-based", "assay_type": "binding"}, "[11]": {"tested_on": "PSA and TMPRSS2 mRNA expression in LNCaP cells", "assay": "Quantitative RT-PCR of AR-regulated genes, LNCaP", "assay_type": "cell-based, human", "outline": "(§1)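 Cells held 24 h in phenol red-free medium with charcoal-stripped serum, then treated 5 h with test compound (0.1–10 µM) or 0.1nM R1881. After RNA extraction and cDNA synthesis, SYBR Green qPCR for PSA and TMPRSS2 used 50ng cDNA per reaction, each sample run in duplicate. Normalised to actin and GAPDH, relative to a reference sample (2^-ΔΔCt). 3 independent experiments, mean ± SEM.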"}, "[12]": {"assay": "Solubility in cell media", "assay_type": "physicochemical", "settings": "plasma or biological fluid, kinetic from dmso stock"}, "[13]": {"settings": "patients ref 2; cited from earlier work"}, "[14]": {"tested_on": "castration-resistant prostate cancer (CRPC)", "settings": "1000mg abiraterone daily ref 1, 2; cited from earlier work"}, "[15]": {"tested_on": "AR", "settings": "cited from earlier work"}, "[16]": {"tested_on": "wild-type (WT)-AR", "assay": "PSA-ARE3-luc luciferase reporter assay in transfected PC-3 cells, WT-AR", "assay_type": "cell-based, human", "settings": "compared to R1881"}, "[17]": {"tested_on": "D879G-AR", "assay": "PSA-ARE3-luc luciferase reporter assay in transfected PC-3 cells, D879G-AR", "assay_type": "cell-based, human", "settings": "compared to R1881", "outline": "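Human AR expression plasmid carrying the mutation (confirmed by sequencing) co-transfected with PSA-ARE3-luc reporter into PC-3 cells. Cells grown 30 h in phenol red-free RPMI 1640 with 10% charcoal-stripped serum, then exposed 16 h to test compound (DMSO ≤0.2%) with R1881 as reference agonist. Luminescence read after ONE Glo. Fold change vs DMSO control; EC50 by nonlinear regression; 3 independent experiments, 16 replicates.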"}, "[18]": {"tested_on": "W741C-AR", "assay": "PSA-ARE3-luc luciferase reporter assay in transfected PC-3 cells, W741C-AR", "assay_type": "cell-based, human"}, "[19]": {"tested_on": "PSA and TMPRSS2 mRNA expression in VCaP cells", "assay": "Quantitative RT-PCR of AR-regulated genes, VCaP", "assay_type": "cell-based, human", "settings": "0.1 - 10μM eplerenone, 5 hours", "outline": "as §1"}, "[20]": {"settings": "100mg eplerenone ref 6, cited from earlier work"}, "[21]": {"tested_on": "wild-type (WT)-AR", "settings": "cited from earlier work"}}, "note": "Substitutions are numbered along the chain they refer to. “Also recorded” adds a separate entry of the source. Read-outs that look alike come from different tables or passages of the source.", "data": [{"smiles": "C[C@]12CC[C@H](O)CC1=CC[C@@H]1[C@@H]2CC[C@]2(C)C(c3cccnc3)=CC[C@@H]12", "note": "[abiraterone]", "values": [{"measurement": "inhibition of activation of T877A-AR by 1μM eplerenone", "setting": "[1]", "result": "significantly inhibited"}, {"measurement": "inhibition of stimulated WT and mutant AR activity", "setting": "[2]; 0.1nM R1881, 16 hours", "result": "dose-proportional inhibition"}, {"measurement": "AR inhibition", "setting": "[2]; 1μM abiraterone", "result": "up to 32%"}, {"measurement": "increase in reporter-luciferase activity (agonistic activity) with WT-AR or any mutation tested", "setting": "[2]; doses up to 25μM", "result": "did not observe an increase in reporter-luciferase activity; also recorded: no agonistic activity was observed"}, {"measurement": "inhibition of R629Q-AR", "setting": "[3]; COS-7, 10nM DHT, compared with PC-3 ARE3-luciferase assay", "result": "Higher concentrations of abiraterone were required"}, {"measurement": "inhibition of WT-AR, T877A-AR, G142V-AR, P533S-AR, T575A-AR and H874Y-AR", "setting": "[3]; COS-7, activated by 10nM DHT for 24 hours, 0.1 - 5μM", "result": "dose-proportional inhibition"}, {"measurement": "growth inhibition of LNCaP cells stimulated by eplerenone", "setting": "[4]", "result": "dose-proportional growth inhibition"}, {"measurement": "growth inhibition of LNCaP cells stimulated by spironolactone", "setting": "[4]", "result": "dose-proportional growth inhibition"}, {"measurement": "doses with significant inhibition of proliferation of LNCaP", "setting": "[4]; CSS with 0.1nM R1881, 7 days", "result": "≥ 5", "unit": "µM"}, {"measurement": "growth inhibition of VCaP cells stimulated by spironolactone", "setting": "[5]", "result": "dose-proportional growth inhibition"}, {"measurement": "doses with significant inhibition of proliferation of VCaP", "setting": "[5]; CSS with 0.1nM R1881, 7 days", "result": "≥ 5", "unit": "µM"}, {"measurement": "inhibitory effect on proliferation of PC-3", "setting": "[6]", "result": "No inhibitory effect was observed"}, {"measurement": "inhibitory effect on proliferation of DU145", "setting": "[7]", "result": "No inhibitory effect was observed"}, {"measurement": "EC50", "setting": "[8]", "result": 13.4, "unit": "µM"}, {"measurement": "EC50", "setting": "[9]", "result": 7.9, "unit": "µM"}, {"measurement": "EC50", "setting": "[10]", "result": 2.6, "unit": "µM"}, {"measurement": "regulation of PSA and TMPRSS2 in LNCaP cells treated with abiraterone", "setting": "[11]; 5μM abiraterone, 0.1nM R1881, 5 hours", "result": "down-regulation"}, {"measurement": "solubility", "setting": "[12]", "result": "> 25", "unit": "µM"}, {"measurement": "doses safely tolerated", "setting": "[13]", "result": "at least 2000 mg daily"}, {"measurement": "objective tumor responses, CRPC patients", "setting": "[14]", "result": "up to 60%"}, {"measurement": "binding to the AR", "setting": "[15]", "result": "failed to identify binding"}, {"measurement": "effect on AR levels", "setting": "[15]", "result": "dose-dependent decrease in AR levels"}]}, {"smiles": "C[C@]12C=CC(=O)C=C1CC[C@@H]1[C@@H]2C(=O)C[C@@]2(C)[C@H]1CC[C@]2(O)C(=O)CO", "note": "[prednisone]", "values": [{"measurement": "activation of WT-AR", "setting": "[16]", "result": "do not activate"}]}, {"smiles": "C[C@@H]1C[C@H]2[C@@H]3CCC4=CC(=O)C=C[C@]4(C)[C@@]3(F)[C@@H](O)C[C@]2(C)[C@@]1(O)C(=O)CO", "note": "[dexamethasone]", "values": [{"measurement": "activation of WT-AR", "setting": "[16]", "result": "do not activate"}]}, {"smiles": "COC(=O)[C@@H]1CC2=CC(=O)CC[C@]2(C)[C@@]23O[C@@H]2C[C@@]2(C)[C@@H](CC[C@@]24CCC(=O)O4)[C@H]13", "note": "[eplerenone]", "values": [{"measurement": "activation of WT-AR", "setting": "[16]", "result": "does not activate"}, {"measurement": "activation of D879G-AR", "setting": "[17]", "result": "does not activate"}, {"measurement": "activation of W741C-AR", "setting": "[18]", "result": "does not activate"}, {"measurement": "proliferation of hormone-stripped LNCaP (T877A-AR)", "setting": "[4]", "result": "increased proliferation"}, {"measurement": "proliferation of VCaP (WT-AR)", "setting": "[5]", "result": "only spironolactone increased the proliferation"}, {"measurement": "expression of PSA and TMPRSS2 in LNCaP", "setting": "[11]; 0.1 - 10μM eplerenone, 5 hours", "result": "significantly increased expression"}, {"measurement": "expression of PSA and TMPRSS2 in VCaP", "setting": "[19]", "result": "not in VCaP"}, {"measurement": "Cmax", "setting": "[20]", "result": "1720 ± 280", "unit": "ng/mL"}, {"measurement": "Cmax", "setting": "[20]; read-out: Cmax (equivalent)", "result": 4.2, "unit": "µM"}, {"measurement": "binding and activation of wild-type (WT)-AR", "setting": "[21]", "result": "did not bind and activate"}]}, {"smiles": "CNC(=O)c1ccc(N2C(=S)N(c3ccc(C#N)c(C(F)(F)F)c3)C(=O)C2(C)C)cc1F", "note": "[MDV3100]", "values": [{"measurement": "growth inhibition of LNCaP cells stimulated by eplerenone", "setting": "[4]", "result": "more profound inhibition"}, {"measurement": "growth inhibition of LNCaP cells stimulated by spironolactone", "setting": "[4]", "result": "more profound inhibition"}, {"measurement": "growth inhibition of VCaP cells stimulated by spironolactone", "setting": "[5]", "result": "more profound inhibition"}, {"measurement": "inhibition of induction of TMPRSS2 expression by eplerenone", "setting": "[11]; LNCaP, 10μM eplerenone, 10μM MDV3100, 5 hours", "result": "more significantly than bicalutamide or abiraterone"}]}, {"smiles": "CC(=O)S[C@@H]1CC2=CC(=O)CC[C@]2(C)[C@H]2CC[C@@]3(C)[C@@H](CC[C@@]34CCC(=O)O4)[C@H]12", "note": "[spironolactone]", "values": [{"measurement": "activation of WT-AR", "setting": "[16]", "result": "activates"}, {"measurement": "activation of D879G-AR", "setting": "[17]", "result": "activates"}, {"measurement": "proliferation of hormone-stripped LNCaP (T877A-AR)", "setting": "[4]", "result": "increased proliferation"}, {"measurement": "proliferation of VCaP (WT-AR)", "setting": "[5]", "result": "increased the proliferation"}]}, {"smiles": "CC(O)(CS(=O)(=O)c1ccc(F)cc1)C(=O)Nc1ccc(C#N)c(C(F)(F)F)c1", "note": "(stereo not shown) [bicalutamide]", "values": [{"measurement": "activation of W741C-AR", "setting": "[18]", "result": "activated"}]}]}
